High-throughput results: PubChem, several laboratories
Rows were chosen to be rich in hits. Some 1.9% of all compounds tested hit in one or more screens of this group.
pCIP destab = p/CIP protein destabilization; Q05BA5; F442A p/CIP-EGFP cells, EGFP fluorescence, 16 h; decrease of EGFP signal, % at 10 µM; actives 0.01% (n = 290,000); AID 1984;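 active means EGFP signal decrease of at least 30% at 10 µM or well 3 SD below plate mean, unless failing retest; inactive means the rest, including hits failing retest or dose response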
Dynein cargo inh = blocks dynein driven cargo transport along microtubules. 3617.4 mouse cells, GR-EGFP nuclear translocation imaging; test concentration mostly 20 µM; stimulated with dexamethasone, 1 µM; hits give low values. z-score, hits read low. actives 0.47% (n = 220,000). AID 1381;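 active means plate z-score of nuclear minus cytoplasmic receptor signal below a set negative limit, without overly bright fluorescence or cell loss, cut at about -3.5 in these data, passing the limit was not always enough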;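 further: z-score of nuclear minus cytoplasmic ring GR-EGFP intensity difference per well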
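Also added: dexamethasone, 1.0 µM final. Medium: tet-free, stripped-serum medium. Detection: fixed, Hoechst-stained cells imaged at 10x for EGFP. Read-out: nuclear-to-cytoplasmic GR-EGFP distribution per well. Times: induction 48 h, compound 1 h, agonist 30 min.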
NCF1 inh = blocks human p47phox regulatory protein of NADPH oxidases; P14598; p47phox/p22phox peptide binding, fluorescence polarization, 2 h; inhibition, % at 24.7 µM; actives 0.53% (n = 220,000); AID 1274;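 active means inhibition above about 30%, limit read from the data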;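 further: 0% = p47phox with labelled peptide and 100% = labelled peptide alone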
Target sequence (P14598 whole entry, looked up): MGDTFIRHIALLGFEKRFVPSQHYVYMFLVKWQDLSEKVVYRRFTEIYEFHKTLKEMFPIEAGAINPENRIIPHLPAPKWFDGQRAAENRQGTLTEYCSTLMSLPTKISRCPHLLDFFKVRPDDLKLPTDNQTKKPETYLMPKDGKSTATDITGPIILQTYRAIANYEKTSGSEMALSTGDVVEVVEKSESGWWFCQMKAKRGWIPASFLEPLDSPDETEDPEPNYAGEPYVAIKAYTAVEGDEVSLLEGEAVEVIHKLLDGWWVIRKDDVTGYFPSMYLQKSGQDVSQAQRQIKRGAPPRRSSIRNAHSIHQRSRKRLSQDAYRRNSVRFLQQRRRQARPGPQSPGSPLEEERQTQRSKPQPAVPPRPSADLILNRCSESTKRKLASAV
RAM inhibit = inhibitors of the yeast RAM network; S. cerevisiae dse1pr::URA3 reporter, 5-FOA growth OD615, 2 d; analog-sensitive cbk1-as2 kinase mutant strain; inhibition, % at 50 µM; actives 1.8% (n = 190,000); AID 868;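 active means inhibition above a set limit, 3 SD over mean compound inhibition, cut at about 8.4% in these data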;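 further: 0% = DMSO-only wells with no growth and 100% = 10 µM 1-NA-PP1 full growth; inhibition rescues growth on 5-FOA so higher OD means more RAM inhibition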
Starred values were filed as active, the others as inactive; nt = not tested or not shown; + = active, no number.

SMILES | pCIP destab | Dynein cargo inh | NCF1 inh | RAM inhibit
O=C(Nc1ccc(-c2csc(Nc3ccccc3)n2)cc1)c1cc([N+](=O)[O-])cc(C(F)(F)F)c1 | -10.7 | 0.594 | 35.0* | nt
CCOc1ccc(N(CC(=O)NC2CCCCC2)C(=O)CCCC(=O)Nc2ccccn2)cc1 | -13.8 | nt | nt | nt
CCOC(=O)/C(=C/C=C1\Sc2ccccc2N1CC)C(C)=O | -80.7 | -0.47 | -71.5 | 0.5
NS(=O)(=O)c1cccc(NC(=O)CCSc2ccccc2Cl)c1 | 0.1 | 0.429 | -3.1 | 1.5
CCN1C/C(=C\c2cccc([N+](=O)[O-])c2)C(=O)/C(=C/c2cccc([N+](=O)[O-])c2)C1 | -9.1 | -3.75* | -2.3 | 3.4
N#Cc1c(Nc2ccccc2)sc(C(=O)c2ccc(F)cc2)c1N | -10.0 | 0.441 | -0.9 | 10.9*
O=C(COc1ccccc1)NCCSCc1ccc(Cl)cc1 | -7.9 | 0.13 | -9.6 | 9.9*
O=C1CCCc2oc3c(cc(NS(=O)(=O)c4ccc5c6c(cccc46)C(=O)N5)c4ccccc43)c21 | -11.1 | -0.365 | -28.9 | nt
Cc1noc(NS(=O)(=O)c2ccc(N/C=C/C(=O)c3ccc(F)cc3)cc2)c1C | 4.2 | 2.25 | -4.4 | 10.8*
COCCCNC(=O)c1c(N)n(/N=C/c2cccs2)c2nc3ccccc3nc12 | -4.4 | -0.61 | -32.9 | 8.7*
O=C(Cn1c(C(F)(F)F)nc2ccccc21)Oc1cccc(C(F)(F)F)c1 | 4.4 | -4.2* | 2.2 | 1.2
CCc1nnc(NC(=O)CN2CCCC(C)C2)s1 (stereo not drawn) | 3.4 | nt | nt | nt
CCC(=O)Nc1ccc(NC(=O)CSc2nnnn2C2CCCC2)cc1C | -21.7 | nt | nt | nt
O=C1c2ccccc2C(=O)N1CCCCSc1nnnn1-c1ccccc1 | 2.4 | -0.526 | 5.2 | 9.3*
O=C(CCN1C(=O)/C(=C/c2ccccc2)SC1=S)NNC(=O)c1cccnc1 | 8.5 | 0.367 | 6.6 | 9.6*
CC(C)C[C@@H](C(=O)N[C@@H](C(=O)O)c1ccccc1)N1C(=O)N2CCc3c([nH]c4ccccc34)[C@@]2(C)C1=O | 0.6 | nt | nt | nt
COc1ccc(/C=N/NC(=O)c2ccc(Cn3cc([N+](=O)[O-])cn3)o2)c(OC)c1C | -5.1 | -0.182 | -7.7 | 9.5*
CSc1ccccc1NC(=O)CN(c1cc(C)cc(C)c1)S(C)(=O)=O | -18.7 | 0.39 | -10.0 | -1.0
CS(=O)(=O)N(CC(=O)Nc1ccccc1Sc1ccccc1)c1cccc(Br)c1 | -1.0 | -0.968 | -5.6 | 11.3*
COc1ccc(-c2nn(-c3ccccc3)cc2C(=O)Nc2ccc(C(=O)O)cc2)cc1OC | 9.8 | nt | nt | nt
CNc1ccc(/C=C(\CCC(=O)O)c2nc3ccccc3s2)cc1[N+](=O)[O-] | -15.5 | -0.69 | -4.8 | 10.5*
C/C(=N\N=c1/scc(C)n1Cc1ccco1)c1cccc([N+](=O)[O-])c1 | 6.3 | 0.244 | 6.3 | 7.5
COc1cc(-c2nnc(SCc3c(F)cccc3Cl)o2)cc(OC)c1OC | -8.5 | -0.379 | 13.7 | 10.7*
COc1ccc(Cc2nc(C(=O)Nc3ccc(Cl)cc3)cs2)cc1 | -5.7 | 0.709 | -1.3 | 8.8*
C/C(=N\NC(=O)c1[nH]c2c([N+](=O)[O-])cc(C)cc2c1-c1ccccc1)c1cccnc1 | 7.1 | -0.5 | 35.3* | 1.5
SMILES | pCIP destab | Dynein cargo inh | NCF1 inh | RAM inhibit
O=C(Nc1ccccc1C(=O)NCc1ccccc1)c1ccccc1Br | -2.0 | 0.236 | -6.0 | 1.2
COc1ccccc1OCCn1c(SCC(=O)O)nc2ccccc21 | -1.3 | nt | nt | nt
O=c1[nH]c(=O)n(Cc2ccco2)c2c1C(C(F)(F)F)(C(F)(F)F)N=C(c1ccc(F)cc1)N2 | 3.5 | 0.593 | 1.9 | 8.8*
O=C(NC1CCCCC1)C1CCC(=O)N(Cc2cccc(C(F)(F)F)c2)C1 (stereo not drawn) | 5.8 | nt | nt | nt
COCCNC(=O)[C@H]1N2C(=O)c3ccccc3C2SC1(C)C (stereo partly drawn) | 0.4 | nt | nt | nt
CCN1C(=O)/C(=C/C=C2/CCCN2C)OC1=S | -4.3 | -0.242 | -16.7 | -1.7
Nc1nc(CSc2ccc(Cl)cc2)nc(N2CCCCC2)n1 | -2.3 | 0.482 | 6.8 | 9.0*
Cc1ccc2c(C(=O)CCl)c(C)[nH]c2c1 | -6.3 | -0.935 | -16.4 | nt
CCOc1cc(N2CCOCC2)c(OCC)cc1NC(=O)c1ccc(OCc2c(C)noc2C)c(OC)c1 | -3.1 | -0.977 | -20.5 | 8.7*
CC(=O)N1CCC(C(=O)Nc2ccc(S(=O)(=O)NCCc3ccccc3)cc2)CC1 | -0.3 | nt | nt | nt
O=C(Nc1ccc(F)cc1F)c1ccc(COc2c(F)c(F)cc(F)c2F)o1 | 3.0 | -0.455 | -6.2 | 8.6*
